This note sets out measurements from ChEMBL document CHEMBL4406923, “New Potent DOT1L Inhibitors for in Vivo Evaluation in Mouse” (ACS Med Chem Lett, 2019).

One may read the IC50 as the concentration that inhibits the measured activity by half. For orientation: AUC(0-t) means the area under the concentration-time curve up to a stated or last time point. The AUC is the area under the concentration-time curve, a measure of exposure. A word on the Cmax: it is the peak of the concentration-time curve. For orientation: bioavailability means dose-corrected exposure relative to a reference, in per cent. The low end stands for little systemic uptake, the high end for much systemic uptake. One may read the logD as the decadic logarithm of the distribution of all forms, ionised or not, between an organic phase and buffer at a given pH. A higher logD goes with a more lipophilic compound.

Data set [1] is described as follows: Induction of CYP3A4 in rat hepatocytes. It is filed as ADME, cell-based.
Data set [2] addresses T1, Histone-lysine N-methyltransferase, H3 lysine-79 specific (Homo sapiens, UniProt Q8TEK3). Description: Inhibition of 0.05 nM DOT1L (2 to 416 residues) (unknown origin) using biotinylated nucleosome as substrate and [3H]SAM as co-factor preincubated for 30 mins followed by substrate and cofactor addition and measured after 180 mins by scintillation proximity assay. For orientation: Scintillation proximity formats need no separation of bound from free tracer.
Target sequence in this assay (Q8TEK3 whole entry, the tested form may be a part): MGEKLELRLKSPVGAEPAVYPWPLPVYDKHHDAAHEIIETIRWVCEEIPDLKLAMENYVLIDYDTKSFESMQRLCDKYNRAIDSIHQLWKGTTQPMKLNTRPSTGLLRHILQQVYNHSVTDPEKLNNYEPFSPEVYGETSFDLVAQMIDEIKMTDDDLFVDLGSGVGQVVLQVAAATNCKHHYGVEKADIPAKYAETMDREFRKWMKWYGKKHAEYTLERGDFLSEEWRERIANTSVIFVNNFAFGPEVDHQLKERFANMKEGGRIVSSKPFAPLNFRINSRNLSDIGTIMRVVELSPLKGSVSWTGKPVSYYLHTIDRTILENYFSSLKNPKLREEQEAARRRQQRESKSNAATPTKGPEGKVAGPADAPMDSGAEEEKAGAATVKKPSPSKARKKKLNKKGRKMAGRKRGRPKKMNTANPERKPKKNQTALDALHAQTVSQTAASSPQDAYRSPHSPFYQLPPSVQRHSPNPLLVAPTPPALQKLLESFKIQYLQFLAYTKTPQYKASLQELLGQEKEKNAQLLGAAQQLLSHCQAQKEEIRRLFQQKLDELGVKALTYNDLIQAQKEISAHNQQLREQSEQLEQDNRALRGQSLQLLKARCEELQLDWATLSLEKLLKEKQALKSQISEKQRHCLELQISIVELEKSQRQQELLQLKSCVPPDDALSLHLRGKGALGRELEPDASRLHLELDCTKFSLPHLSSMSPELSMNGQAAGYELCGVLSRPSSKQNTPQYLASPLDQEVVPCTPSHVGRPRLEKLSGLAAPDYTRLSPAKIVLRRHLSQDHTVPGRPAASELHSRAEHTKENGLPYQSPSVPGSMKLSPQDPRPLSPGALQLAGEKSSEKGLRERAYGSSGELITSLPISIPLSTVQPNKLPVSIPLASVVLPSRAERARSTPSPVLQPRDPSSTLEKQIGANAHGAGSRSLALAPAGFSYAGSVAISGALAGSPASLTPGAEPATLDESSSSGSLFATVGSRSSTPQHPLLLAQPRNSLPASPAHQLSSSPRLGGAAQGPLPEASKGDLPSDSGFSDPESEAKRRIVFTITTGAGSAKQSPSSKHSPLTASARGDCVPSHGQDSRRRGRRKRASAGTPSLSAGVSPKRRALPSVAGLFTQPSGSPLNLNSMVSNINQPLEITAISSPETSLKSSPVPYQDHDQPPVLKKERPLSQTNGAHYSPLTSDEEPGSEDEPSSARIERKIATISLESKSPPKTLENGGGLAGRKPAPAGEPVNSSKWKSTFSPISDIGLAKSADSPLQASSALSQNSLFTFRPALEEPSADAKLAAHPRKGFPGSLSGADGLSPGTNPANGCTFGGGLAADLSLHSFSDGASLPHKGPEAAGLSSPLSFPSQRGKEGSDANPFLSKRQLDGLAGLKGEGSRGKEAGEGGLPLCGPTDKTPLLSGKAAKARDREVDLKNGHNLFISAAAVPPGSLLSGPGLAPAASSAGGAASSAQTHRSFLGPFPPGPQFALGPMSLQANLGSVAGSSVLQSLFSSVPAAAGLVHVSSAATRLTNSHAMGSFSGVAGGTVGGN

Data set [3] addresses T1, Histone-lysine N-methyltransferase, H3 lysine-79 specific. Nature of the data set: Inhibition of DOT1L in human HeLa cells assessed as reduction in H3K79 dimethylation measured after 72 hrs by ELISA. It is filed as cell-based. On the technique in general: An ELISA detects its analyte on a solid surface through an enzyme-linked reagent.
Target sequence in this assay (Q8TEK3 whole entry, looked up, the tested form may be a part): as the sequence (Q8TEK3 whole entry, the tested form may be a part) above
The nature of data set [4]: AUC (0 to 12 hrs) in C57BL/6 mouse at 100 mg/kg, po administered as single dose. It is filed as ADME, organism-based. Also on record: dose 100 mg/kg, time < 12 hr, route oral. The following applies: in vivo.
Data set [5] is described as follows: AUC (0 to 12 hrs) in C57BL/6 mouse at 100 mg/kg, po bid for 20 days. It is filed as ADME, organism-based. More on the design: dose 100 mg/kg, time < 12 hr, route oral. The following applies: in vivo.
The next data set has as its target Cytochrome P450 3A4 (Homo sapiens, UniProt P08684). Description: Induction of CYP3A4 in human hepatocytes. It is filed as ADME, cell-based.
Data set [6] is described as follows: Cmax in C57BL/6 mouse at 100 mg/kg, po bid for 20 days. It is filed as ADME, organism-based. More on the design: dose 100 mg/kg, route oral. The following applies: in vivo.
A short description of data set [7]: Cmax in C57BL/6 mouse at 100 mg/kg, po administered as single dose. More on the design: dose 100 mg/kg, route oral. The following applies: in vivo. The data set is classed as ADME, organism-based.
The target in data set [8] is T1, Histone-lysine N-methyltransferase, H3 lysine-79 specific. Description: Inhibition of 0.5 nM DOT1L (2 to 416 residues) (unknown origin) using biotinylated nucleosome as substrate and [3H]SAM as co-factor preincubated for 30 mins followed by substrate and cofactor addition and measured after 90 mins by scintillation proximity assay.
Target sequence in this assay (Q8TEK3 whole entry, the tested form may be a part): as above
Data set [9] has as its system Mus musculus. Nature of the data set: In vivo inhibition of DOT1L in C57BL/6 mouse xenografted with human MV4-11 cells assessed as reduction in H3K79 dimethylation at 200 mg/kg, administered twice daily for 23 days by ELISA relative to control. It is filed as functional. The following applies: 552 h. A general note: A xenograft is tissue or cells of one species grown in another, often human tumour cells in immunodeficient mice.

Data set [10] concerns Mus musculus. Nature of the data set: In vivo inhibition of DOT1L in C57BL/6 mouse xenografted with human MV4-11 cells assessed as reduction in MEIS1 gene expression at 200 mg/kg, administered twice daily for 23 days by qPCR analysis. It is filed as functional, organism-based.
Data set [11] in a line: Oral bioavailability in C57BL/6 mouse at 3 mg/kg measured upto 24 hrs by LC-MS/MS analysis. It is filed as ADME, organism-based. The following applies: in vivo.
Data set [12] addresses T1, Histone-lysine N-methyltransferase, H3 lysine-79 specific. Nature of the data set: Inhibition of DOT1L in human MOLM13 cells assessed as reduction in HOXA9 gene expression incubated for 72 hrs by bright-glo luciferase reporter gene assay. The data set is classed as cell-based.
Target sequence in this assay (Q8TEK3 whole entry, looked up, the tested form may be a part): as the sequence (Q8TEK3 whole entry, the tested form may be a part) above
Data set [13] concerns MV4-11. Description: Antitumor activity against human MV4-11 cells xenografted in C57BL/6 mouse assessed as tumor growth inhibition at 200 mg/kg, administered twice daily for 23 days. It is filed as functional, organism-based. In outline:
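Mice bearing subcutaneous MV4-11 xenografts were treated for 23 days at 200 mg/kg twice daily. Tumor growth inhibition was assessed against control.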

The test system of data set [14] is Mus musculus. Nature of the data set: In vivo inhibition of DOT1L in C57BL/6 mouse xenografted with human MV4-11 cells assessed as reduction in HOXA9 gene expression at 200 mg/kg, administered twice daily for 23 days by qPCR analysis. The data set is classed as functional, organism-based.
A short description of data set [15]: Oral bioavailability in Sprague-Dawley Crl:CD(SD) rat at 3 mg/kg measured upto 24 hrs by LC-MS/MS analysis. It is filed as ADME, organism-based. The following applies: in vivo.
A short description of data set [16]: Intrinsic clearance in rat liver microsomes. The following applies: read-out: CLH. It is filed as ADME, Microsome.
Data set [17] has as its system Mus musculus. Description: In vivo inhibition of DOT1L in NOD-SCID mouse xenografted with human MV4-11 cells assessed as reduction in HOXA9 gene expression at 75 mg/kg, sc administered qd for 20 days by qPCR analysis. The following applies: MV4-11, sc, 480 h.
Data set [18] is described as follows: Lipophilicity, log D of the compound at pH 7.4. It is filed as physicochemical. The following applies: buffer.
In data set [19] the test system is Mus musculus. Description: In vivo inhibition of DOT1L in NOD-SCID mouse xenografted with human MV4-11 cells assessed as reduction in HOXA9 gene expression at 75 mg/kg, sc administered bid for 20 days by qPCR analysis. The following applies: MV4-11, sc, 480 h.
Data set [20] concerns MV4-11. Nature of the data set: Antitumor activity against human MV4-11 cells xenografted in NOD-SCID mouse assessed as tumor growth inhibition at 75 mg/kg, sc administered bid for 20 days. The following applies: MV4-11, sc, 480 h, read-out: TGI.
Data set [21] concerns Mus musculus. Description: In vivo inhibition of DOT1L in NOD-SCID mouse xenografted with human MV4-11 cells assessed as reduction in H3K79 dimethylation at 75 mg/kg, sc administered bid for 20 days.
Data set [22] can be described thus: Toxicity in NOD-SCID mouse xenografted with human MV4-11 cells assessed as change in body weight at 75 mg/kg, sc administered bid for 20 days. The following applies: in vivo, 480 h.
Data set [23] deals with Mus musculus. Nature of the data set: In vivo inhibition of DOT1L in NOD-SCID mouse xenografted with human MV4-11 cells assessed as reduction in H3K79 dimethylation at 75 mg/kg, sc administered once daily for 20 days by ELISA.
For data set [24], the system named is Mus musculus. Nature of the data set: In vivo inhibition of DOT1L in NOD-SCID mouse xenografted with human MV4-11 cells assessed as reduction in MEIS1 gene expression at 75 mg/kg, sc administered qd for 20 days by qPCR analysis. The following applies: MV4-11, sc, 480 h.
Data set [25] relates to MV4-11. Nature of the data set: Antitumor activity against human MV4-11 cells xenografted in NOD-SCID mouse assessed as tumor growth inhibition at 75 mg/kg, sc qd administered for 20 days.
A short description of data set [26]: Toxicity in NOD-SCID mouse xenografted with human MV4-11 cells assessed as change in body weight at 75 mg/kg, sc administered qd for 20 days. The following applies: in vivo, 480 h.
Data set [27] has as its system Mus musculus. Description: In vivo inhibition of DOT1L in NOD-SCID mouse xenografted with human MV4-11 cells assessed as reduction in H3K79 dimethylation at 75 mg/kg, sc administered twice daily for 20 days.
Data set [28] is described as follows: Drug uptake in C57BL/6 mouse at 50 mg/kg, sc administered twice daily for 7 days. The data set is classed as ADME, organism-based. The following applies: in vivo, 168 h.
The subject of data set [29] is Mus musculus. Description: In vivo inhibition of DOT1L in NOD-SCID mouse xenografted with human MV4-11 cells assessed as reduction in MEIS1 gene expression at 75 mg/kg, sc administered bid for 20 days by qPCR analysis. The following applies: MV4-11, sc, 480 h.
In data set [30] the test system is MV4-11. Description: Antitumor activity against human MV4-11 cells xenografted in sc dosed C57BL/6 mouse assessed as reduction in tumor growth at => MTD. It is filed as functional, organism-based.

Each structure is given as a SMILES string. The source made the active and inactive calls. The calls are words filed in the database; no cut-off is given here.

Sequence of Cytochrome P450 3A4 (P08684 whole entry): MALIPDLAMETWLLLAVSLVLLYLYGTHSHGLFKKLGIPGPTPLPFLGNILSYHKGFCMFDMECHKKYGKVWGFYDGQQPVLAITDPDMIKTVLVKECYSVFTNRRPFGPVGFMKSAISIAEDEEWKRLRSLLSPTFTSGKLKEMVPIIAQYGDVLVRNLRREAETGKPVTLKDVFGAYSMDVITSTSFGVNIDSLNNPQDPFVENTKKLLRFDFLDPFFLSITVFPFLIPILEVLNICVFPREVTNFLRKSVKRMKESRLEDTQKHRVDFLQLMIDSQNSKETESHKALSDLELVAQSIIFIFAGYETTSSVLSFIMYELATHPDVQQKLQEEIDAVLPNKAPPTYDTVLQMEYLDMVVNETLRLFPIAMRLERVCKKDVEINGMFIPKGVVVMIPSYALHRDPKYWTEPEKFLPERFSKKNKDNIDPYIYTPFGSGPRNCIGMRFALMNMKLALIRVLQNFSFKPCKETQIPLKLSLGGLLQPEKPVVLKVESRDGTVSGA

Regarding `COc1nc(Nc2cc(S(C)(=O)=O)ccc2N[C@@H](c2cccc(Cl)c2F)c2ncccc2F)nc(OC)n1`, the result (in data set [1]; on Cytochrome P450 3A4) was Active. Moreover, the midpoint of inhibition in data set [2], the IC50, lay at 0.59 nM. Also, the ED50 in data set [3] stood at 43 nM. In [4], this molecule showed an AUC(0-t) at 12 h of 216 µM·h. In data set [5], this molecule displayed an AUC at 12 h of 47 µM·h. The Cmax amounted to 12 µM in [6] and 24 µM in data set [7].
In [8], `NS(=O)(=O)c1ccc(NC(c2ccccc2)c2ccccc2)c([N+](=O)[O-])c1` came in with an IC50 of 8500 nM.
On to `CS(=O)(=O)c1ccc(N[C@H](c2ccccn2)c2cccc(Cl)c2F)c(Nc2nccc(C(N)=O)n2)c1`, for which the inhibition in vivo at 200 mg/kg with Mus musculus [9] turned out to be 50%. Moreover, the inhibition result in the data set on Mus musculus [10] and in the data set on Mus musculus [14] was “inactive” each time. Further, the IC50 was 2.1 nM in [2] and 3.9 nM in data set [8]. Also, the ED50 in data set [3] amounted to 300 nM; in data set [12], 4500 nM. Moreover, the bioavailability in data set [11] was 26%; in [15], 36%. Further, in the data set with MV4-11 [13], the TGI entry is “inactive”.
Take `CS(=O)(=O)c1ccc(N[C@H](c2ccccn2)c2cccc(Cl)c2F)c(Nc2ncccn2)c1`: the microsomal CLint in data set [16] was determined as 50 µL/min/mg. In addition, the IC50 in [8] came to 97 nM.
Turning to `COc1nc(N)nc(Nc2cc(S(N)(=O)=O)ccc2N[C@@H](c2cccc3c2OC(F)(F)O3)c2ncccc2Cl)n1`, the inhibition in vivo at 75 mg/kg was 25% in the data set on Mus musculus [17]; 53% with Mus musculus [19]; 73% in the data set on MV4-11 [20]; 53% in the data set on Mus musculus [24]; 74% in the data set on Mus musculus [29]. The molecule also showed a logD in data set [18] of 3.5. The molecule also registered an IC50 in data set [2] of 0.17 nM. The results for the ED50 in [3] and in data set [12] were 2.9 nM and 30 nM, respectively. For the same molecule, the inhibition result in the data set with Mus musculus [21], with Mus musculus [23] and with Mus musculus [27] was “Active” throughout. Also, the Activity result in [22] and in data set [26] was “Non-Toxic” throughout. Besides, the TGI result in the data set on MV4-11 [25] was “inactive”. The Drug uptake entry in [28] was “Active”.
As to `CS(=O)(=O)c1ccc(N[C@@H](c2cccc(Cl)c2)c2ccccn2)c(Nc2ncccn2)c1`, in [16], the microsomal CLint amounted to 553 µL/min/mg. In data set [8], this molecule yielded an IC50 of 270 nM.
`CS(=O)(=O)c1ccc(NC(c2cccc(Cl)c2)c2ccccn2)c([N+](=O)[O-])c1` (racemic) returned an IC50 in data set [8] of 4600 nM.
As for `CS(=O)(=O)c1ccc(N[C@H](c2cccc(Cl)c2)c2ccccn2)c(Nc2ncccn2)c1`, it took 22800 nM to reach half-maximal inhibition in data set [8] (IC50).
`CS(=O)(=O)c1ccc(N[C@@H](c2cccc(Cl)c2F)c2ncccc2F)c(Nc2ncccn2)c1`: in data set [8], 16 nM corresponded to half-maximal inhibition (IC50).
As for `CC(C)N(C[C@H]1O[C@@H](n2cnc3c(N)ncnc32)[C@H](O)[C@@H]1O)[C@H]1C[C@@H](CCc2nc3cc(C(C)(C)C)ccc3[nH]2)C1`, the outcome with MV4-11 [30] was inactive.
In data set [2], `COc1nc(Nc2cc(S(C)(=O)=O)ccc2N[C@@H](c2cccc3c2OC(F)(F)O3)c2ncccc2Cl)nc(OC)n1` gave a concentration for half-maximal inhibition (IC50) of 0.19 nM. Besides, the values for the ED50 in [3] and in data set [12] were 12 nM and 170 nM, respectively.
